ChEMBL document CHEMBL3286382, “Synthesis and biological evaluation of imidazo[1,2-a]pyrimidines and imidazo[1,2-a]pyridines as new inhibitors of the Wnt/β-catenin signaling” (Eur J Med Chem, 2014)
Active and inactive are the calls of the source. The rule behind the calls is not given here.

Assays:
[1] = tested on: A549; assay: Antiproliferative activity against human A549 cells after 72 hrs by MTT assay; format: functional; conditions: A549, 72 h
How it was run: (§1)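 Cells grown in DMEM with 10% FBS, penicillin G, streptomycin and L-glutamine, seeded 7 x 10^3 per well, left 24 h, then exposed to scalar concentrations in complete medium for 72 h at 37 °C, 5% CO2. Viability read by MTT; IC50 taken as the concentration giving 50% inhibition of proliferation.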

[2] = species on record: Danio rerio; assay: Toxicity in zebrafish larvae assessed as mortality at 5 to 25 uM treated for 7 days; format: organism-based; conditions: in vivo, 168 h
How it was run: (§2)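 Wild-type zebrafish larvae raised under standard conditions were exposed to compounds dissolved in E3 medium. The medium containing compound was renewed every day for 7 days. The read-out was survival rate (mortality) at the end of exposure.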

[3] = tested on: HepG2; assay: Antiproliferative activity against human HepG2 cells after 72 hrs by MTT assay; format: functional; conditions: HepG2, 72 h; how it was run: as §1
[4] = tested on: LoVo; assay: Antiproliferative activity against human LoVo cells after 72 hrs by MTT assay; format: functional; how it was run: as §1
[5] = species on record: Danio rerio; assay: Inhibition of Wnt/beta-catenin signaling in zebrafish larvae assessed as inhibition of Tcf/Lef transcriptional activity measured as thinner intestine at 1 uM after 72 hrs by GFP reporter assay; format: functional, organism-based
How it was run: (§3)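 TCF/LEF-GFP reporter zebrafish were exposed from 24 hours post-fertilization for 72 h, with compounds dissolved in E3 medium that was renewed daily. GFP in the head and intestine was imaged by fluorescence stereomicroscope at 8X, alongside bright-field images.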

[6] = tested on: HT-29; assay: Antiproliferative activity against human HT-29 cells after 72 hrs by MTT assay; format: functional; conditions: HT-29, 72 h; how it was run: as §1
[7] = species on record: Danio rerio; assay: Toxicity in zebrafish larvae assessed as mortality at 1 uM treated for 7 days; format: organism-based; conditions: in vivo, 168 h; how it was run: as §2
[8] = tested on: HT-29; assay: Inhibition of Wnt signaling in human HT29 cells assessed as inhibition of beta-catenin-mediated Tcf/Lef transcriptional activity after 24 hrs by dual luciferase reporter gene assay relative to control; format: cell-based; conditions: HT-29, 24 h
[9] = tested on: HT-29; assay: Inhibition of Wnt/beta-catenin signaling in human HT29 cells assessed as downregulation of cyclin D1 protein expression at 25 uM after 24 hrs by Western blot analysis; format: cell-based
How it was run: (§4)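 After 24 h exposure, HT-29 cells were washed in cold PBS, lysed on ice for 30 min and cleared at 15 000 g, 4 °C. 10 µg protein was run on 12% SDS-PAGE and transferred to PVDF. Blots were probed with specific primary antibodies, then peroxidase-labelled secondaries, and developed by ECL. β-actin re-probing served as the loading control.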

[10] = species on record: Danio rerio; assay: Toxicity in zebrafish larvae assessed as mortality at 25 uM treated for 7 days; format: organism-based; conditions: in vivo, 168 h; how it was run: as §2
[11] = tested on: HT-29; assay: Inhibition of Wnt/beta-catenin signaling in human HT29 cells assessed as decrease in TCF1 protein level at 25 uM after 24 hrs by Western blot analysis; format: cell-based; how it was run: as §4
[12] = tested on: HT-29; assay: Inhibition of Wnt/beta-catenin signaling in human HT29 cells assessed as decrease in TCF4 mRNA expression at 25 uM after 24 hrs by quantitative real-time PCR assay; format: cell-based
How it was run: (§5)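 Total RNA was extracted with TRIzol from HT-29 cells treated for 24 h. Transcripts were measured by real-time RT-PCR with GUS as the reference gene, and expression was expressed relative to untreated cells.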

[13] = tested on: HT-29; assay: Inhibition of Wnt/beta-catenin signaling in human HT29 cells assessed as increase in phosphorylated c-myc level at 25 uM after 24 hrs by Western blot analysis; format: cell-based; how it was run: as §4
[14] = species on record: Danio rerio; assay: Inhibition of Wnt/beta-catenin signaling in zebrafish larvae assessed as inhibition of Tcf/Lef transcriptional activity measured as thinner intestine at 10 uM after 72 hrs by GFP reporter assay; format: functional, organism-based; how it was run: as §3
[15] = tested on: HT-29; assay: Inhibition of Wnt/beta-catenin signaling in human HT29 cells assessed as effect on c-myc mRNA expression at 25 uM after 24 hrs by quantitative real-time PCR assay; format: cell-based; how it was run: as §5
[16] = tested on: HT-29; assay: Inhibition of Wnt/beta-catenin signaling in human HT29 cells assessed as GSK3-beta dephosphorylation at Ser21/Ser9 residues at 25 uM after 24 hrs by Western blot analysis; format: cell-based; how it was run: as §4
[17] = tested on: HT-29; assay: Inhibition of Wnt signaling in human HT29 cells assessed as inhibition of beta-catenin-mediated Tcf/Lef transcriptional activity at 25 uM after 24 hrs by dual luciferase reporter gene assay relative to control; format: cell-based
How it was run: (§6)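 HT-29 cells (1.4 x 10^4) were co-transfected with 1 µg BAT-LUX, which carries 7 TCF sites and the siamois promoter driving firefly luciferase, plus 1 µg Renilla vector. Cells were then treated at 37 °C for 24 h, with or without the GSK-3β inhibitor LiCl. Dual-Glo readout; values are the mean firefly/Renilla ratio.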

[18] = tested on: Danio rerio; assay: Inhibition of Wnt/beta-catenin signaling in zebrafish larvae assessed as inhibition of Tcf/Lef transcriptional activity measured as pericardial edema at 10 uM after 72 hrs by GFP reporter assay; format: functional, organism-based; how it was run: as §3
[19] = tested on: HT-29; assay: Inhibition of Wnt/beta-catenin signaling in human HT29 cells assessed as […] in axin2 mRNA expression at 25 uM after 24 hrs by quantitative real-time PCR assay; format: cell-based; how it was run: as §5
[20] = tested on: HT-29; assay: Inhibition of Wnt/beta-catenin signaling in human HT29 cells assessed as downregulation of cyclin B1 protein expression at 25 uM after 24 hrs by Western blot analysis; format: cell-based; how it was run: as §4
[21] = Antiproliferative activity against human fibroblasts after 72 hrs by MTT assay; format: cell-based, Fibroblast
[22] = tested on: HT-29; assay: Cell cycle arrest in human HT-29 cells assessed as reduction of cells in S phase at 25 uM after 24 hrs by flow cytometry; format: functional, cell-based
How it was run: (§7)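 Exponentially growing HT-29 cells (1.5 × 10^5) were treated with the compounds for 24 h, then collected and fixed in ice-cold 70% ethanol. Fixed cells were treated with lysis buffer holding RNase A and 0.1% Triton X-100, stained with PI and analysed for DNA content by flow cytometry.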

[23] = tested on: HT-29; assay: Inhibition of Wnt signaling in human HT29 cells assessed as inhibition of beta-catenin-mediated Tcf/Lef transcriptional activity at 25 uM after 24 hrs by dual luciferase reporter gene assay relative to control in presence of GSK-3beta inhibitor LiCl; format: cell-based; how it was run: as §6
[24] = tested on: HT-29; assay: Cell cycle arrest in human HT-29 cells assessed as reduction of cells in G2/M phase at 25 uM after 24 hrs by flow cytometry; format: functional, cell-based; how it was run: as §7
[25] = species on record: Danio rerio; assay: Inhibition of Wnt/beta-catenin signaling in zebrafish larvae assessed as inhibition of Tcf/Lef transcriptional activity measured as dysmorphic craniofacial features at 10 uM after 72 hrs by GFP reporter assay; format: functional, organism-based; how it was run: as §3
[26] = tested on: HT-29; assay: Inhibition of Wnt signaling in human HT29 cells assessed as beta-catenin dephosphorylation at S33/37/T41 residues at 25 uM after 24 hrs by Western blot analysis; format: cell-based; how it was run: as §4
[27] = tested on: HT-29; assay: Cell cycle arrest in human HT-29 cells assessed as accumulation of cells at G1 phase at 25 uM after 24 hrs by flow cytometry; format: functional, cell-based; how it was run: as §7
[28] = tested on: HT-29; assay: Inhibition of Wnt/beta-catenin signaling in human HT29 cells assessed as increase in p21 protein expression at 25 uM after 24 hrs by Western blot analysis; format: cell-based; how it was run: as §4

In the case of `CC(=O)Nc1cc(=O)n(Cc2ccccc2)c(SCc2ccccc2)n1`, the GI50 [1] is reported as 50.4 µM, the Activity [2] is reported as “Toxic” and the GI50 [3] is reported as 71.7 µM. For the same compound, the GI50 [4] was 56.3 µM, the inhibition [5] was “Active” and the GI50 [6] was 79.3 µM. The Activity [7] was “Non-toxic” and the IC50 [8] was 35.6 µM.

In the case of `Cc1ccn2cc(-c3ccc(N(Cc4ccccc4)Cc4ccccc4)cc3)nc2c1`, the inhibition [9] is reported as “Active”, the Activity [10] is reported as “Toxic” and the GI50 [1] is reported as 17.2 µM. For the same compound, the inhibition [11] was “Active”, the inhibition [12] was “Active” and the inhibition [13] was “Active”. For the same compound, the inhibition [14] was “Active”, the GI50 [3] was 18.4 µM and the inhibition [15] was “inactive”. The inhibition [16] was “inactive”, the inhibition [17] was “Active” and the inhibition [18] was “Active”. For the same compound, the inhibition [19] was “Active”, the inhibition [20] was “Active” and the GI50 at 72 h [21] was 52.3 µM. For the same compound, the Activity [22] was “Active”, the inhibition [23] was “Active” and the Activity [24] was “Active”. For the same compound, the GI50 [4] was 5.7 µM, the GI50 [6] was 6.9 µM and the inhibition [25] was “Active”. For the same compound, the inhibition [26] was “Active”, the Activity [27] was “Active” and the inhibition [28] was “Active”. For the same compound, the IC50 [8] was 24.1 µM.
